Molecules are shown by their SMILES.

What all share (format): functional
Assay [1] has as its system L1210. As to the kind of experiment: Anti tumor activity against L1210 leukemia in tissue culture and the molar concentration required to reduce the number of L1210 cells. The conditions noted are these: Mus musculus, L1210, read-out: ID50. Summed up:
(§1)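 L1210 leukemia cells in tissue culture were incubated with the test drug for 2 days and the cell number was then assessed. ID50 is the molar drug concentration that reduces the number of L1210 cells by 50%.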

In assay [2] the test system is Mus musculus. Nature of the assay: Antimalarial activity against Plasmodium berghei strain in mice (Mus musculus) by parentral route and change in mean survival time in days was determined at 320 mg/kg subcutaneous dose. Summed up: (§2)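 Normal drug-sensitive P. berghei strain in mice. Test agents dissolved or suspended in peanut oil and given as a single sc dose 72 h postinfection, five mice per dose group. ΔMST = mean survival time of treated mice minus that of controls (days). 60-day survivors are excluded from the treated mean and scored as cured. Minimum active response is a 100% increase in MSTT.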

In assay [3] the test system is Mus musculus. As to the kind of experiment: Antimalarial activity against Plasmodium berghei strain in mice (Mus musculus) by parentral route and change in mean survival time in days was determined at 80 mg/kg subcutaneous dose. In a few lines: as §2
Assay [4] relates to Mus musculus. As to the kind of experiment: Antimalarial activity against Plasmodium berghei strain in mice (Mus musculus) by parentral route and change in mean survival time in days was determined at 40 mg/kg subcutaneous dose. Summed up: as §2
For assay [5], the system named is Mus musculus. As to the kind of experiment: Antimalarial activity against Plasmodium berghei strain in mice (Mus musculus) by parentral route and change in mean survival time in days was determined at 160 mg/kg subcutaneous dose. In a few lines: as §2
In assay [6] the test system is Mus musculus. As to the kind of experiment: Antimalarial activity against Plasmodium berghei strain in mice (Mus musculus) by parentral route and change in mean survival time in days was determined at 640 mg/kg subcutaneous dose. In a few lines:
as §2

Assay [7] has as its system L1210. As to the kind of experiment: Anti tumor activity against L1210 leukemia in tissue culture and the molar concentration required to reduce the number of L1210 cells by 50% was determined. The conditions noted are these: Mus musculus, L1210, read-out: ID50. Summed up: as §1

In the case of `Nc1nc(N)c2cc(S(=O)(=O)c3ccc4ccccc4c3)ccc2n1`, the IC50 in assay [1] stood at 0.11 µM.
Take `CONc1nc(N)nc2ccc(S(=O)(=O)c3ccc4ccccc4c3)cc12`: the “Delta MST” value in assay [2] stood at 12.7 days; in assay [3], 5.7 days; in assay [4] it was 3.9 days; in assay [5], 9.1 days.
Consider `NNc1nc(N)nc2ccc(Sc3cccc(C(F)(F)F)c3)cc12`, for which the “Delta MST” value amounted to 11.9 days in assay [2]; 3.1 days in assay [3]; 15.7 days in assay [6]; 0.5 days in assay [4]; 6.9 days in assay [5].
As to `Nc1nc(NO)c2cc(S(=O)(=O)c3ccc4ccccc4c3)ccc2n1`, the “Delta MST” value in assay [2] is 14.1 days; in assay [3], 8.9 days; in assay [6], 15.3 days; in assay [4], 6.1 days; in assay [5] it was 11.1 days.
`NNc1nc(N)nc2ccc(S(=O)(=O)c3ccc4ccccc4c3)cc12`: the “Delta MST” value in assay [2] stood at 3.5 days; in assay [3], 1.3 days; in assay [6], 4.5 days; in assay [4], 0.5 days; in assay [5], 2.3 days.
As to `CONc1nc(N)nc2ccc(Sc3cccc(C(F)(F)F)c3)cc12`, the IC50 in assay [7] was found to be 24 µM. Besides, the “Delta MST” value came out at 6.9 days in assay [3], 5.7 days in assay [4] and 9.7 days in assay [5].
For `CN(N)c1nc(N)nc2ccc(S(=O)(=O)c3ccc4ccccc4c3)cc12`, the “Delta MST” value in assay [2] was found to be 7.1 days; in assay [3], 2.3 days; in assay [6] it was 10.7 days; in assay [4], 0.5 days; in assay [5] it was 4.3 days.
On to `ONc1nc(NO)c2cc(Sc3cccc(C(F)(F)F)c3)ccc2n1`, for which the “Delta MST” value in assay [2] came to 10.7 days; in assay [3], 3.1 days; in assay [4] it was 1.7 days; in assay [5] it was 9.7 days.
On to `CN(N)c1nc(N)nc2ccc(Sc3cccc(C(F)(F)F)c3)cc12`, for which the “Delta MST” value in assay [3] was determined as 8.9 days; in assay [4] it was 5.7 days; in assay [5], 12.3 days.
In the case of `Nc1nc(NO)c2cc(Sc3cccc(C(F)(F)F)c3)ccc2n1`, the “Delta MST” value came to 10.3 days in assay [2], 5.1 days in assay [3], 3.5 days in assay [4] and 8.1 days in assay [5].
With `O=S(=O)(c1ccc2ccccc2c1)c1ccc2nc(NO)nc(NO)c2c1`, the “Delta MST” value in assay [2] was 8.1 days; in assay [3], 3.3 days; in assay [6], 10.7 days; in assay [4], 1.1 days; in assay [5], 5.9 days.

These data come from ChEMBL document CHEMBL1123553, “Synthesis and antimalarial and antitumor effects of 2-amino-4-(hydrazino and hydroxyamino)-6-[(aryl)thio]quinazolines” (1987).
